Test results as given in ChEMBL document CHEMBL1800033, “Refining the eosinophil cationic protein antibacterial pharmacophore by rational structure minimization” (J Med Chem, 2011).
Values after ≈ are worked out from the molar mass of the structure shown. Active and inactive are the calls of the source. The rule behind the calls is not given here. Where a SMILES comes first, the peptide text is derived from it. [ ]: non-standard residue; d: D form. Ahx = NCCCCCC(=O)O

Legend:
[1] = system: Staphylococcus aureus; assay: Bactericidal activity against Staphylococcus aureus ATCC 502A after over night incubation; type: functional; details: read-out: MIC100
Outline: (§1)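 Overnight LB cultures (37 °C) diluted to about 5 × 10^5 CFU/mL; peptides in 10 mM sodium phosphate pH 7.5, serially diluted 10 to 0.2 μM, incubated with bacteria 4 h, then plated and grown overnight at 37 °C; MIC from two independent experiments, triplicate per concentration.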

[2] = system: Escherichia coli; assay: Bactericidal activity against Escherichia coli BL2 after over night incubation; type: functional; details: read-out: MIC100; outline: as §1
[3] = system: Pseudomonas sp.; assay: Bactericidal activity against Pseudomonas sp. ATCC 15915 after over night incubation; type: functional; details: read-out: MIC100; outline: as §1
[4] = system: Acinetobacter baumannii; assay: Bactericidal activity against Acinetobacter baumannii ATCC 15308 after over night incubation; type: functional; details: read-out: MIC100; outline: as §1
[5] = Toxicity in human RBC assessed as hemolytic activity after 4 hrs; type: cell-based, Erythrocyte; details: human red blood cells (RBC)
Outline: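 Fresh human RBCs washed thrice in PBS (35 mM phosphate, 0.15 M NaCl, pH 7.4), 2 × 10^7 cells/mL, incubated with peptide 4 h at 37 °C; supernatant A570 read, 100% lysis set by 10 s sonication; HC50 from sigmoidal fit.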

[6] = system: Micrococcus luteus; assay: Bactericidal activity against Micrococcus luteus ATCC 7468 after over night incubation; type: functional; details: read-out: MIC100; outline: as §1
[7] = system: Enterococcus faecium; assay: Bactericidal activity against Enterococcus faecium ATCC 19434 after over night incubation; type: functional; details: read-out: MIC100; outline: as §1
[8] = Induction of membrane damage in DOPC/DOPG large unilamellar vesicles model at <10 uM after 1 hr by leakage fluorescence assay; type: physicochemical
[9] = system: Lipopolysaccharide (LPS); assay: Displacement of BODIPY TR cadaverine from Escherichia coli serotype 0111:B4 lipopolysaccharide by fluorescent displacement assay
Outline: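 Bodipy TR cadaverine displacement: protein or peptide aliquots added to a stirred mix of LPS (10 μg/mL) and probe (10 μM) in 5 mM Hepes pH 7.5; fluorescence followed, effective displacement value (ED50) calculated.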

[10] = Induction of membrane damage in DOPC/DOPG large unilamellar vesicles model after 1 hr by leakage fluorescence assay; type: physicochemical; details: read-out: ED50 (the source's name)
[11] = system: Escherichia coli; assay: Antibacterial activity against Escherichia coli assessed as concentration required to cause minimum agglutination behavior after overnight incubation; type: functional
Outline: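 E. coli grown at 37 °C to mid-exponential phase (OD600 0.6), pelleted, resuspended in Tris-HCl, 0.15 M NaCl, pH 7.5 to A600 of 10; suspension incubated with peptide at 0.1–10 μM, 25 °C overnight; agglutination scored by visual inspection, reported as minimal agglutinating concentration.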

[12] = system: Lipopolysaccharide (LPS); assay: Displacement of BODIPY TR cadaverine from Escherichia coli serotype 0111:B4 lipopolysaccharide at <10 uM by fluorescent displacement assay

Molecule	MIC [1]	MIC [2]	MIC [3]	MIC [4]	HC50 at 4 h [5]	MIC [6]	MIC [7]	Activity [8]	ED50 [9]	EC50 [10]	Activity [11]	Activity [12]
CC[C@H](C)[C@H](NC(=O)CNC(=O)[C@@H](NC(=O)[C@H](CCCCN)NC(=O)[C@H](CCCCN)NC(=O)[C@H](Cc1ccccc1)NC(=O)[C@H](CC(C)C)NC(=O)[C@H](CCCCN)NC(=O)[C@H](Cc1c[nH]c2ccccc12)NC(=O)[C@@H](N)CCCCN)[C@@H](C)CC)C(=O)NCC(=O)N[C@@H](C)C(=O)N[C@H](C(=O)N[C@@H](CC(C)C)C(=O)N[C@@H](CCCCN)C(=O)N[C@H](C(=O)N[C@@H](CC(C)C)C(=O)N[C@H](C(=O)N[C@H](C(=O)NCC(=O)N[C@@H](CC(C)C)C(=O)N1CCC[C@H]1C(=O)N[C@@H](C)C(=O)N[C@@H](CC(C)C)C(=O)N[C@H](C(=O)N[C@@H](CO)C(=O)O)[C@@H](C)CC)[C@@H](C)O)[C@@H](C)O)C(C)C)C(C)C	0.4 µM (≈ 1.12 µg/mL)	1.1 µM (≈ 3.08 µg/mL)	0.6 µM (≈ 1.68 µg/mL)	0.88 µM (≈ 2.46 µg/mL)	7.8 µM	1.5 µM (≈ 4.19 µg/mL)	1.5 µM (≈ 4.19 µg/mL)	–	–	–	–	–
CC[C@H](C)[C@H](NC(=O)[C@H](C)NC(=O)[C@H](CCCNC(=N)N)NC(=O)[C@H](CCSC)NC(=O)[C@H](C)NC(=O)[C@@H](NC(=O)[C@@H](NC(=O)[C@H](CO)NC(=O)CCCCCNC(=O)[C@H](Cc1cnc[nH]1)NC(=O)[C@H](CCC(N)=O)NC(=O)[C@@H](NC(=O)[C@H](C)NC(=O)[C@H](Cc1ccccc1)NC(=O)[C@H](Cc1c[nH]c2ccccc12)NC(=O)[C@H](CCC(N)=O)NC(=O)[C@H](C)N)[C@@H](C)CC)[C@@H](C)O)[C@@H](C)CC)C(=O)N[C@@H](CC(N)=O)C(=O)O (H-AQWFAIQH[Ahx]STIAMRAIN-OH)	> 10 µM	> 10 µM	> 10 µM	> 10 µM	15.2 µM	> 10 µM	> 10 µM	Not Active	5130 nM	–	–	–
CC[C@H](C)[C@H](NC(=O)[C@H](C)NC(=O)[C@H](Cc1ccccc1)NC(=O)[C@H](Cc1c[nH]c2ccccc12)NC(=O)[C@H](CCC(N)=O)NC(=O)[C@H](C)N)C(=O)N[C@@H](CCC(N)=O)C(=O)N[C@@H](Cc1cnc[nH]1)C(=O)NCCCCCC(=O)N[C@@H](CO)C(=O)N[C@H](C(=O)N[C@H](C(=O)N[C@@H](C)C(=O)N[C@@H](CCSC)C(=O)N[C@@H](CCCNC(=N)N)C(=O)N[C@@H](C)C(=O)N[C@H](C(=O)N[C@@H](CC(N)=O)C(=O)N[C@@H](CC(N)=O)C(=O)N[C@@H](Cc1ccc(O)cc1)C(=O)N[C@@H](CCCNC(=N)N)C(=O)N[C@@H](Cc1c[nH]c2ccccc12)C(=O)N[C@@H](CCCNC(=N)N)C(=O)O)[C@@H](C)CC)[C@@H](C)CC)[C@@H](C)O (H-AQWFAIQH[Ahx]STIAMRAINNYRWR-OH)	1.1 µM (≈ 3.13 µg/mL)	1.5 µM (≈ 4.27 µg/mL)	3.5 µM (≈ 9.97 µg/mL)	7 µM (≈ 19.9 µg/mL)	14.4 µM	> 10 µM	> 10 µM	–	1950 nM	1630 nM	–	–
CC[C@H](C)[C@H](NC(=O)[C@H](C)NC(=O)[C@H](CCCNC(=N)N)NC(=O)[C@H](CCSC)NC(=O)[C@H](C)NC(=O)[C@@H](NC(=O)[C@@H](NC(=O)[C@H](CO)NC(=O)CCCCCNC(=O)[C@H](CO)NC(=O)[C@@H](NC(=O)[C@H](Cc1cnc[nH]1)NC(=O)[C@H](CCC(N)=O)NC(=O)[C@@H](NC(=O)[C@H](C)NC(=O)[C@H](Cc1ccccc1)NC(=O)[C@H](Cc1c[nH]c2ccccc12)NC(=O)[C@H](CCC(N)=O)NC(=O)[C@H](C)NC(=O)[C@H](CCCNC(=N)N)NC(=O)[C@@H](N)[C@@H](C)O)[C@@H](C)CC)[C@@H](C)CC)[C@@H](C)O)[C@@H](C)CC)C(=O)N[C@@H](CC(N)=O)C(=O)N[C@@H](CC(N)=O)C(=O)N[C@@H](Cc1ccc(O)cc1)C(=O)N[C@@H](CCCNC(=N)N)C(=O)N[C@@H](Cc1c[nH]c2ccccc12)C(=O)N[C@@H](CCCNC(=N)N)C(=O)O (H-TRAQWFAIQHIS[Ahx]STIAMRAINNYRWR-OH)	0.87 µM (≈ 2.88 µg/mL)	0.6 µM (≈ 1.98 µg/mL)	1.5 µM (≈ 4.96 µg/mL)	0.88 µM (≈ 2.91 µg/mL)	7.3 µM	1.5 µM (≈ 4.96 µg/mL)	1.5 µM (≈ 4.96 µg/mL)	–	1600 nM	820 nM	<1 µM	–
H-AQWFAIQHISLNPPRSTIAMRAINNYRWR-OH	0.7 µM	1.5 µM	3.5 µM	1.5 µM	10.3 µM	3.5 µM	1.5 µM	–	2430 nM	740 nM	<1 µM	–
H-AQWFAIQHISLNPPRSTIAMRAINNYRWRSKNQNTFLR-OH	0.7 µM	0.45 µM	1.5 µM	0.88 µM	10.5 µM	1.5 µM	1.5 µM	–	1580 nM	400 nM	<1 µM	–
H-ISLNPPRSTIAMRAINNYRWRSKNQNTFLR-OH	1.5 µM	1.5 µM	1.5 µM	3.5 µM	10.5 µM	3.5 µM	3.5 µM	–	6130 nM	760 nM	–	–
H-RPPQFTRAQWFAIQHISLN-OH	> 10 µM	> 10 µM	> 10 µM	> 10 µM	11.2 µM	> 10 µM	> 10 µM	Not Active	–	–	–	inactive
H-TIAMRAINNYRWRSKNQNTFLR-OH	1.5 µM	7 µM	7 µM	1.1 µM	18.7 µM	7 µM	7 µM	–	1520 nM	1250 nM	–	–
